Assay results reported in ChEMBL document CHEMBL5712885, “A chromatin activity-based chemoproteomic approach reveals a transcriptional repressome for gene-specific silencing” (Nat Commun, 2014).
The source made the active and inactive calls. The calls are words filed in the database; no cut-off is given here. Where a SMILES comes first, the peptide text is derived from it. The star is where a group is joined. Cbz = O=C(OCc1ccccc1)*

Experiments:
RAW264.7 [1] = experiment: Upregulation of C-Myc protein expression in LPS tolerant mouse RAW264.7 cells in presence of G9a/LPS at 10 uM upto 4 hrs by immunoblot analysis; format: functional, cell-based
RAW264.7 [2] = experiment: Upregulation of C-Myc protein expression in LPS tolerant mouse RAW264.7 cells with G9a knock down at 10 uM upto 4 hrs in presence of LPS by immunoblot analysis; format: functional, cell-based
RAW264.7 [3] = experiment: Upregulation of C-Myc protein expression in LPS tolerant mouse RAW264.7 cells at 10 uM upto 4 hrs in presence of LPS by immunoblot analysis; format: functional, cell-based
[4] = target: T1, Histone-lysine N-methyltransferase EHMT2 (Mus musculus) (UniProt Q9Z148); conditions: C57BL/6, RAW264.7, dose 250.0 nM, time 16.0 hrs
T1 sequence (whole entry): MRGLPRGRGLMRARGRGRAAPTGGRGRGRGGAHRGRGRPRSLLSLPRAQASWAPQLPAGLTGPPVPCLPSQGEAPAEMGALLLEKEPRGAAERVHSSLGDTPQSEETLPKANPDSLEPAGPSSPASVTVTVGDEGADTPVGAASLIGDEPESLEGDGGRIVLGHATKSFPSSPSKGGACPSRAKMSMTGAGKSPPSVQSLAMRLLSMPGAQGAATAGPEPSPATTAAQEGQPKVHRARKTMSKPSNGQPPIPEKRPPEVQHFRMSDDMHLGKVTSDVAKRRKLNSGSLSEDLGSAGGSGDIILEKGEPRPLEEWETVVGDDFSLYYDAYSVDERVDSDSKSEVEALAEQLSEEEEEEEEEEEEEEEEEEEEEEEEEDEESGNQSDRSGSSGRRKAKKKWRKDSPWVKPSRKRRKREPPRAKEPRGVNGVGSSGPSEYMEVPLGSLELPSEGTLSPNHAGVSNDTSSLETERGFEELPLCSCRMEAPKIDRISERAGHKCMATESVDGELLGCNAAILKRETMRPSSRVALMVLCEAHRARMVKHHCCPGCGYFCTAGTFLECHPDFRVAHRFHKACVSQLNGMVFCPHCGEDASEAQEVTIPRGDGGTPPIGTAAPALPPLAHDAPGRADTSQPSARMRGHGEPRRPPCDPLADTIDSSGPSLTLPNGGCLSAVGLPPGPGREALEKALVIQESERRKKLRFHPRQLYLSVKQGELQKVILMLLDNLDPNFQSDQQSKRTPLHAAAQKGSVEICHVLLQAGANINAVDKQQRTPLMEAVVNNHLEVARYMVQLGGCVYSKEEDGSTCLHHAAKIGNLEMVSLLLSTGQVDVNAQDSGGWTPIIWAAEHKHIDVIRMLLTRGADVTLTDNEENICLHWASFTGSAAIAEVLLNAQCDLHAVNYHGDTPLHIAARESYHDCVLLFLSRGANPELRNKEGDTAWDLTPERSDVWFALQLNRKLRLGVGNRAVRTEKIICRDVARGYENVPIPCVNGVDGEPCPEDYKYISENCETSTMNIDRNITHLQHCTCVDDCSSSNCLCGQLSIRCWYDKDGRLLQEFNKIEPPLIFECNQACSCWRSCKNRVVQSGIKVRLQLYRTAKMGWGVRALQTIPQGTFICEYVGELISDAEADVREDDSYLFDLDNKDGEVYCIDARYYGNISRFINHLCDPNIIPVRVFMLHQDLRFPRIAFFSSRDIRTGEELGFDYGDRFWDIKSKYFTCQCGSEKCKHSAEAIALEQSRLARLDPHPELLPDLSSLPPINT

[5] = target: T1, Histone-lysine N-methyltransferase EHMT2 (Mus musculus); conditions: C57BL/6, BMDM, dose 250.0 nM, time 16.0 hrs
[6] = target: T1, Histone-lysine N-methyltransferase EHMT2 (Mus musculus); conditions: C57BL/6, BMDM, dose 250.0 nM, time 16.0 hrs; remark: listed apart in the source
RAW264.7 [7] = experiment: Cytotoxicity against mouse RAW264.7 cells assessed as reduction in cell survival at 1 uM after 9 days Giemsa staining based assay; format: toxicity; conditions: raw264.7, 216 h, time 9 day
Summary of the method: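 Raw264.7 cells plated at 50, 100 and 200 viable cells in duplicate wells, primed 48 h with 100 ng ml⁻¹ LPS, then given fresh media containing 1 μM inhibitor. Grown 9 days, then fixed in methanol-acetic acid (3:1) and stained 30 min with 10% Giemsa. Colonies over 20 cells counted. Survival expressed as percent of colonies on plates without LPS or inhibitor.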

[8] = target: T1, Histone-lysine N-methyltransferase EHMT2 (Mus musculus); conditions: C57BL/6, BMDM, dose 250.0 nM, time 16.0 hrs; remark: listed apart in the source
[9] = target: T1, Histone-lysine N-methyltransferase EHMT2 (Mus musculus); conditions: C57BL/6, RAW264.7, dose 250.0 nM, time 16.0 hrs; remark: listed apart in the source
[10] = target: T1, Histone-lysine N-methyltransferase EHMT2 (Mus musculus); conditions: C57BL/6, BMDM, dose 250.0 nM, time 16.0 hrs; remark: listed apart in the source
RAW264.7 [11] = experiment: Down regulation of c-Myc protein expression in LPS tolerant mouse RAW264.7 cells at 1 ug/ml upto 90 mins in presence of LPS by immunoblot analysis; format: functional, cell-based; conditions: dose 1.0 µg/ml
Summary of the method: (§1)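 Raw264.7 cells (shRNA G9a-knockdown line with ≥90% knockdown, or empty-vector control) primed with 100 ng ml⁻¹ LPS for 24 h, then given 1 µg ml⁻¹ cycloheximide for indicated times. c-Myc was detected by anti-c-Myc immunoblot with γ-tubulin loading control. Bands were quantified by densitometry and plotted, and half-life was read from the fitted curve.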

RAW264.7 [12] = experiment: Down regulation of c-Myc protein expression in LPS tolerant mouse RAW264.7 cells with G9a overexpression at 1 ug/ml upto 90 mins in presence of LPS by immunoblot analysis; format: functional, cell-based; conditions: dose 1.0 µg/ml
RAW264.7 [13] = experiment: Down regulation of c-Myc protein expression in LPS tolerant mouse RAW264.7 cells with G9a knockdown at 1 ug/ml upto 90 mins by immunoblot analysis; format: functional, cell-based; conditions: dose 1.0 µg/ml; summary of the method: as §1

## CC(C)C[C@@H](C=O)NC(=O)[C@H](CC(C)C)NC(=O)[C@H](CC(C)C)NC(=O)OCc1ccccc1 (Cbz-Leu-Leu-Leu-aldehyde)
RAW264.7 [1]
  Activity: inactive
RAW264.7 [2]
  Activity: Active
RAW264.7 [3]
  Activity: Active

## COc1cc2c(NC3CCN(C(C)C)CC3)nc(C3CCCCC3)nc2cc1OCCCN1CCCC1
[4]
  inhibition: Active
[5]
  inhibition: Active
[6]
  inhibition: Active
RAW264.7 [7]
  Activity: Toxic
[8]
  inhibition: Active
[9]
  inhibition: Active
[10]
  inhibition: Active

## C[C@@H]1C[C@@H]([C@H](O)CC2CC(=O)NC(=O)C2)C(=O)[C@@H](C)C1
RAW264.7 [11]
  Activity: Active
RAW264.7 [12]
  Activity: inactive
RAW264.7 [13]
  Activity: Active
